Compound activity as filed in PubChem.
The sample as a whole holds a higher share of hits than the screen did.
Calb biofilm kill – mixture kills Candida albicans biofilm cells; C. albicans biofilm persisters + clotrimazole, fluorescence viability; primary screen in compound mixtures of four per well; hit rate 0.02% among 120,000; inhibition, % at 7.6 µM;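 active means inhibition above 30.3% in the primary screen of four-compound pools, then above 30% when the compound was retested; inconclusive means passed the primary limit but could not be retested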;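 further: compounds exposed to preformed 24 h biofilms for 48 h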
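Assay system: C. albicans biofilms / Medium: RPMI/MOPS medium, pH 7.0 / Schedule: biofilm formation 24 h, compound exposure 48 h, 37 °C / Measured by: Alamar Blue fluorescence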
Pf gametocyte – P. falciparum stage V gametocyte viability inhibition; P. falciparum stage V gametocytes, ATP luminescence, 24 h; inhibition, % at 10.9 µM; hit rate 0.065% among 150,000;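 active means inhibition above the mean plus 3 SD of compounds within the control limits, set per campaign, cut at about 38% in these data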
ROMK primary – human ROMK K+ channel modulation, primary screen; P48048; hit rate 2% among 130,000; Tet-inducible ROMK, thallium flux fluorescence; actives lie on both sides; B-score at 10 µM;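 active means signal ratio slope over the read window, or its plate-corrected B-score, at least 3 SD from the plate mean, either direction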;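 further: B-score of the F/F0 ratio slope over 7 to 12 s after thallium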
Target sequence (P48048 whole entry, looked up): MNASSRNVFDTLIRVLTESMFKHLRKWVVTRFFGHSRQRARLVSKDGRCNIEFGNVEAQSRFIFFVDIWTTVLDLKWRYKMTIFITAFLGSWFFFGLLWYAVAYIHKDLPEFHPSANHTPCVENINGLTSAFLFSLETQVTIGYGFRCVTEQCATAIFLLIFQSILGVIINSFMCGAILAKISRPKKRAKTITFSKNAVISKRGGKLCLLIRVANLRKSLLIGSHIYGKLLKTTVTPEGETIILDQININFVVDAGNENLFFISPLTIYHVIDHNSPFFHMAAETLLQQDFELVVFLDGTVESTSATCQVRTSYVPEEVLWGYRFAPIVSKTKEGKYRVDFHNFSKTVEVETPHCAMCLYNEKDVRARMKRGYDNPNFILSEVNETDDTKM
ROMK hit retest – confirmation of human ROMK potassium channel modulators. shares compounds with ROMK primary. ROMK thallium flux, fluorescence ratio; hits give low values. normalized thallium flux (F/F0 slope) at 10 µM. hit rate 54% among 3,000. AID 1917;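 active means Flux at 10 µM at least 3 SD below or above vehicle control mean in one or both replicates; inconclusive means no clear call, values can overlap the other calls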
Of the large screens only hits and unclear results are named; the others gave an inactive call (follow-up assays come after a bar, where shown).

COc1ccc(-c2noc(CN(C)Cc3ccccc3)n2)c(OC)c1OC	none (no result: Calb biofilm kill, ROMK primary)
Cc1nc(Nc2ccc(Cl)cc2)c(C#N)c(=O)[nH]1	none (no result: Calb biofilm kill, ROMK primary)
Nc1ccc([N+](=O)[O-])cc1C(=O)NNC(=O)c1ccco1	none
c1coc(CNc2ncnc3c2oc2ccccc23)c1	ROMK primary -3.5 (no result: Calb biofilm kill, Pf gametocyte) | ROMK hit retest 0.061
COc1cc(C)c(C(C)C)cc1S(=O)(=O)NC1CC(C)(C)NC(C)(C)C1	none (no result: Calb biofilm kill, ROMK primary)
CCOC(=O)/C(C#N)=N/Nc1ccc(S(=O)(=O)Nc2cc(OC)nc(OC)n2)cc1	none (no result: Calb biofilm kill, ROMK primary)
Cc1cccc(N2CCN(C(=O)CC(NC(=O)c3ccccc3Cl)c3ccccc3)CC2)c1C (centres undefined)	ROMK primary -4.7 | ROMK hit retest 0.054
COc1cc(CNc2ncnc3c2[nH]c2ccc(C)cc23)cc(OC)c1	none
CC(=O)c1ccc(N(C(=O)CS(=O)CC(=O)Nc2ccc(F)cc2)C(C(=O)NC2CCCCC2)c2cccs2)cc1 (centres undefined)	ROMK primary -3.3 | ROMK hit retest inactive
Cc1cc(C)nc(N2CCCC(C(=O)Nc3nnc(C)s3)C2)n1 (centres undefined)	none (no result: Calb biofilm kill, ROMK primary)
COc1ccc(C2C(C(=O)c3ccccc3)=C(C)Nc3nc4ccccc4n32)cc1OC (centres undefined)	none (no result: Pf gametocyte)
O=[N+]([O-])CC(=Nc1ccc(F)cc1)N/N=C\c1oc(O)c2ccccc12	none (no result: Pf gametocyte, ROMK primary)
C#CCN1N=C(c2ccc(C)cc2)CSC1=O	none (no result: Calb biofilm kill, ROMK primary)
CCc1ccc(-c2cnc3nc[nH]c(=O)c3n2)cc1	none (no result: Calb biofilm kill, ROMK primary)
Cc1cccc(NC(=S)N(CCN(C)C)Cc2cc3cc(C)cc(C)c3[nH]c2=O)c1	ROMK primary -4.9 | ROMK hit retest 0.06
Cc1ccc(C)c(-n2[nH]c3c4c(ccc3c2=O)C(=O)c2ccccc2C4=O)c1	none (no result: Pf gametocyte)
Cc1ccc(N/C=C(\[N+](=O)[O-])S(=O)(=O)c2ccccc2)cc1	none
CCC/C=N/NC(=O)c1[nH]c2c([N+](=O)[O-])cccc2c1C	none
C[C@H](N=C1NS(=O)(=O)c2ccccc21)C(=O)OCc1cc([N+](=O)[O-])cc2c1OCOC2	none (no result: ROMK primary)
CC(C)c1cccc(OCCCCN(C)C)c1	none
O=C(Cc1ccccc1)NNc1c2ccccc2nc2ccccc12	none (no result: Pf gametocyte)
CCc1ccc(-c2cn(C3CCCCC3)c(=S)[nH]2)cc1	none
COC(=O)N/N=C/c1ccc(-c2cc(Cl)ccc2Cl)o1	none (no result: Pf gametocyte, ROMK primary) | ROMK hit retest 0.066
O=C1N=c2ccccc2=C1c1[nH]c(=S)[nH]c1O	none (no result: ROMK primary)
COC(=O)[C@]1(C)N[C@H](c2ccc(-c3ccc(Cl)c(Cl)c3)c(OC)c2)[C@@H]2C(=O)N(C)C(=O)[C@@H]21	none (no result: Calb biofilm kill, ROMK primary)
Cc1ccc(CNc2ccc(N3CCN(C)CC3=O)cc2)cc1	none (no result: Calb biofilm kill, ROMK primary)
O=C(Nc1ccc(S(=O)(=O)Nc2nccs2)cc1)c1cc(-c2ccccn2)nc2ccccc12	none
CC(C)Cn1c2c(c(=O)[nH]c1=O)C(C(F)(F)F)(C(F)(F)F)N=C(CCC1CCCCC1)N2	none
O=c1[nH]c(Nc2ccccc2)cc2cc(Br)ccc12	none (no result: Calb biofilm kill, ROMK primary)
C[C@@H]1O[C@@H](O[C@H]2[C@H](O[C@H]3C[C@]4(C)C(C[C@@H](O)C5C([C@]6(C)CC[C@@H](C(C)(C)O)O6)CC[C@]54C)[C@@]4(C)CC[C@H](O)C(C)(C)C34)O[C@H](CO)[C@@H](O)[C@@H]2O)[C@H](O)[C@H](O)[C@H]1O (some centres undefined)	none (no result: Calb biofilm kill, ROMK primary)
CCOc1cc(/C=C2/NC(=O)N(CC(=O)OC)C2=O)ccc1OC	none (no result: ROMK primary)
COc1ccc(C2C(C#N)=C(C)NC3=C2C(=O)c2ccccc23)cc1 (centres undefined)	none (no result: Calb biofilm kill)
CC(NC(=O)/C=C/c1cnc2ccccc2n1)C12CC3CC(CC(C3)C1)C2 (centres undefined)	none (no result: Pf gametocyte)
N#CC1=C(S)N(c2ccccc2)C(c2ccc(-c3ccccc3Cl)o2)NC1=O (centres undefined)	none (no result: ROMK primary)
O=c1[nH]c(=O)n(-c2ccccc2)c2c1C(C(F)(F)F)(C(F)(F)F)N=C(CCC1CCCCC1)N2	ROMK primary -3.4 | ROMK hit retest 0.062
COc1ccc([C@H]2CC(=O)C=C(C#CC(C)(C)C)C2)cc1	none (no result: Calb biofilm kill, ROMK primary)
CCOC(=O)C(Cc1ccc(OC)c([N+](=O)[O-])c1)NC(=O)CCC(=O)Nc1ccc(OC)cc1 (centres undefined)	none
Cn1c(=S)[nH]c2c(c1=O)C(C)(C)Cc1ccccc1-2	none (no result: Pf gametocyte)
Cc1cc(NC(=O)CSc2nc3ccccc3c(=O)n2Cc2ccccc2)no1	none (no result: Calb biofilm kill, Pf gametocyte)
Cc1cccc(S(=O)(=O)Nc2ccc(-c3nc4ccc(C)cc4s3)cc2)c1	none (no result: ROMK primary) | ROMK hit retest inactive
Cc1cc(C)n(S(=O)(=O)c2ccccc2[N+](=O)[O-])n1	none (no result: Calb biofilm kill, ROMK primary)
O=C1C(Nc2ccc(O)cc2)=C/C(=N/S(=O)(=O)c2cccs2)c2ccccc21	none
CCOc1ccccc1CNCc1ccc(C(=O)O)cc1	none
COc1ccc(N2CCN(c3ncnc4c3[nH]c3ccccc34)CC2)cc1	none (no result: Calb biofilm kill, Pf gametocyte)
COc1ccc(-n2ncc3c(=O)n(CC(=O)NC(C)C)cnc32)cc1	none (no result: Calb biofilm kill, ROMK primary)
CCCCCCn1ccc(=N)cc1	none (no result: Calb biofilm kill, ROMK primary)
COc1ccc(N(CC(=O)Nc2ccc(C(N)=O)cc2)S(=O)(=O)c2ccc(C)c([N+](=O)[O-])c2)cc1	none
N#C/C(=C/c1ccc(CNC(=O)C(=O)Nc2cc(Cl)cc(Cl)c2)o1)C(=O)NCc1cccnc1	none (no result: Pf gametocyte, ROMK primary)
CC(=O)C(Cl)C(=O)Nc1ccccc1 (centres undefined)	ROMK primary -5.4 (no result: Pf gametocyte) | ROMK hit retest 0.046
N#C/C(=C\C1CC=CCC1)c1nc2ccccc2[nH]1 (centres undefined)	ROMK primary -7 (no result: Calb biofilm kill) | ROMK hit retest 0.045
CC(C)(C)c1ccc(NC(=S)NCc2cccnc2)cc1	ROMK primary -1.5 | ROMK hit retest inactive
Cc1cc(C)c(NC(=O)C2CCCO2)c(C)c1 (centres undefined)	none (no result: Calb biofilm kill, ROMK primary)
Cc1cccc(N2C(=O)CC(N3CCN(c4ccc(Cl)cc4)CC3)C2=O)c1 (centres undefined)	none (no result: Calb biofilm kill, ROMK primary)
CC(=O)NCCNC(=O)c1ccc(Sc2ccccc2)c([N+](=O)[O-])c1	none
Cc1cc(C)c2cc(CN(CCCN(C)C)C(=S)NCc3ccccc3)c(=O)[nH]c2c1	ROMK primary -3.7 (no result: Pf gametocyte) | ROMK hit retest 0.054
O=c1c2ccccc2c(C=NC2CCS(=O)(=O)C2)c(O)n1-c1ccccc1 (centres undefined)	none (no result: Calb biofilm kill, Pf gametocyte)
Cc1ccc(CN=Cc2[nH]c3ccc(Br)c(Cl)c3c2O)cc1	ROMK primary -3.2 (no result: Calb biofilm kill) | ROMK hit retest 0.045
COC(=O)C1=C(C(=O)OC)[C@]2([C@H]3CCCCN[C@@H](Cc4ccccc4)C(=O)N3Cc3ccccc3)C=C[C@H]1O2	none (no result: Calb biofilm kill, ROMK primary)
C=CCN([C@H](C(=O)OC)C(C)C)S(=O)(=O)CCNCc1ccccc1	none (no result: Calb biofilm kill, ROMK primary)
COc1ccc(/C=C/C(=O)Nc2cccc(F)c2)cc1S(=O)(=O)N1CCOCC1	none | ROMK hit retest 0.064
Cc1cccc(Cc2c(C)nc3c(C(=O)N4CCN(Cc5ccc6c(c5)OCO6)CC4)cnn3c2C)c1	none (no result: Calb biofilm kill, ROMK primary) | ROMK hit retest 0.046
CCc1ccnc(NS(=O)(=O)c2ccc3c(c2)CCO3)c1	none (no result: ROMK primary)
COc1ccc(C(OC(=O)c2ccco2)C(=O)NC(C)(C)C)cc1 (centres undefined)	none
Cc1oc2c(c1C(=O)O)C(=O)c1ccccc1C2=O	none (no result: Pf gametocyte)
CCOC(=O)C1(CCOc2ccccc2)CCN(Cc2cccn2-c2ncccn2)CC1	ROMK primary -3.7 | ROMK hit retest inconclusive
CCOC(=O)C1=C(N)OC2=C(C(=O)CC(C)(C)C2)C1c1cc(CSc2nnnn2C)cs1 (centres undefined)	ROMK primary -4.1 | ROMK hit retest inconclusive
OCc1cn(-c2ccccc2)nc1-c1ccc2c(c1)OCCO2	none (no result: Calb biofilm kill)
O=C(C[n+]1cc2ccccc2c2ccccc21)c1ccccc1	ROMK primary -3.8 (no result: Calb biofilm kill, Pf gametocyte) | ROMK hit retest 0.057
C=CCN(CC=C)S(=O)(=O)c1ccc(NC(=S)NC(=O)/C=C/c2cccc3ccccc23)cc1	none (no result: Calb biofilm kill)
CN1CC(c2ccc(C#N)cc2)C2(COc3ccccc3C2=O)C12C(=O)Nc1ccccc12 (centres undefined)	none (no result: Calb biofilm kill, ROMK primary)
Cc1c(NC(=O)/C(C#N)=C/c2ccc(-c3ccc(Cl)cc3)o2)c(=O)n(-c2ccccc2)n1C	ROMK primary -2.6 | ROMK hit retest inactive
COc1ccc(C2=NN(C(=O)CCC(=O)O)C(c3cccs3)C2)cc1 (centres undefined)	ROMK primary -3.5 | ROMK hit retest inactive
COc1cc(NC(=O)C2CCN(S(=O)(=O)c3ccc(Cl)cc3)CC2)ccc1-n1cnnn1	none (no result: Calb biofilm kill, Pf gametocyte, ROMK primary) | ROMK hit retest 0.053
COc1ccc2cc(Br)ccc2c1CC(=O)NC1CC(C)(C)NC(C)(C)C1	ROMK primary -2.9 (no result: Calb biofilm kill) | ROMK hit retest 0.067
